ChEMBL document CHEMBL1250442, “Inhibiting gene expression at transcription start sites in chromosomal DNA with antigene RNAs” (Nat Chem Biol, 2005)
Calls of active or inactive are those of the source. The rule behind the calls is not given here.

Assays:
T47D [1] = experiment: Inhibition of PR-B mRNA gene expression in human T47D cells at 100 nM by syber green assay; format: functional
Procedure, shortened: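 T47D cells in RPMI-1640 with 10% FBS, NEAA, insulin, 37 °C, 5% CO2. Plated two days before transfection without antibiotics. Oligofectamine-mediated duplex RNA transfection at 100 nM final, medium changed at 24 h, harvest five days post-transfection. Total RNA extracted with TRIzol. hPR mRNA quantified by SYBR Green qPCR: 50 °C 2 min, 95 °C 10 min, then 40 cycles of 95 °C 15 s / 60 °C 1 min.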

T47D [2] = experiment: Inhibition of PR-A mRNA gene expression in human T47D cells at 100 nM by syber green assay; format: functional
Procedure, shortened: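 T47D cells plated at 80,000/well without antibiotics two days before Oligofectamine transfection with agRNA duplex (25 or 100 nM final); medium changed at 24 h, harvest day 5 unless stated otherwise. TRIzol total RNA; PR mRNA by real-time PCR with SYBR Green: 50 °C 2 min, 95 °C 10 min, 40 cycles 95 °C 15 s/60 °C 1 min.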

T47D [3] = experiment: Inhibition of PR-A gene expression in human T47D cells harboring inactive DNA methyltransferase-1 at 100 nM by syber green assay; format: functional, cell-based
T47D [4] = experiment: Inhibition of PR-B gene expression in human T47D cells harboring inactive DNA methyltransferase-1 at 100 nM by syber green assay; format: functional, cell-based
T47D [5] = experiment: Inhibition of PR-A gene expression in human T47D cells at 25 nM by syber green assay in presence of 10 nM estradiol; format: functional, cell-based
T47D [6] = experiment: Inhibition of PR-B gene expression in human T47D cells at 25 nM by syber green assay in presence of 10 nM estradiol; format: functional, cell-based

Cc1cn([C@H]2C[C@H](OP(=O)(O)OC[C@H]3O[C@@H](n4cc(C)c(=O)[nH]c4=O)C[C@@H]3O)[C@@H](COP(=O)(O)O[C@H]3[C@@H](O)[C@H](n4ccc(N)nc4=O)O[C@@H]3COP(=O)(O)O[C@H]3[C@@H](O)[C@H](n4cnc5c(=O)[nH]c(N)nc54)O[C@@H]3COP(=O)(O)O[C@H]3[C@@H](O)[C@H](n4cnc5c(N)ncnc54)O[C@@H]3COP(=O)(O)O[C@H]3[C@@H](O)[C@H](n4ccc(N)nc4=O)O[C@@H]3COP(=O)(O)O[C@H]3[C@@H](O)[C@H](n4cnc5c(N)ncnc54)O[C@@H]3COP(=O)(O)O[C@H]3[C@@H](O)[C@H](n4ccc(N)nc4=O)O[C@@H]3COP(=O)(O)O[C@H]3[C@@H](O)[C@H](n4ccc(N)nc4=O)O[C@@H]3COP(=O)(O)O[C@H]3C[C@H](n4ccc(=O)[nH]c4=O)O[C@@H]3COP(=O)(O)O[C@H]3[C@@H](O)[C@H](n4cnc5c(=O)[nH]c(N)nc54)O[C@@H]3COP(=O)(O)O[C@H]3[C@@H](O)[C@H](n4cnc5c(N)ncnc54)O[C@@H]3COP(=O)(O)O[C@H]3[C@@H](O)[C@H](n4cnc5c(=O)[nH]c(N)nc54)O[C@@H]3COP(=O)(O)O[C@H]3[C@@H](O)[C@H](n4ccc(N)nc4=O)O[C@@H]3COP(=O)(O)O[C@H]3[C@@H](O)[C@H](n4cnc5c(=O)[nH]c(N)nc54)O[C@@H]3COP(=O)(O)O[C@H]3[C@@H](O)[C@H](n4ccc(N)nc4=O)O[C@@H]3COP(=O)(O)O[C@H]3[C@@H](O)[C@H](n4ccc(=O)[nH]c4=O)O[C@@H]3COP(=O)(O)O[C@H]3[C@@H](O)[C@H](n4ccc(N)nc4=O)O[C@@H]3CO[PH](=O)O[C@H]3[C@@H](O)[C@H](n4ccc(=O)[nH]c4=O)O[C@@H]3COP(=O)(O)O[C@H]3[C@@H](O)[C@H](n4ccc(N)nc4=O)O[C@@H]3COP(=O)(O)O[C@H]3[C@@H](O)[C@H](n4ccc(=O)[nH]c4=O)O[C@@H]3CO)O2)c(=O)[nH]c1=O (stereo partly specified)
inhibition at 0.1 µM (T47D [1]): < 20% | inhibition at 0.1 µM (T47D [2]): < 20% | inhibition (T47D [3]): Active | inhibition (T47D [4]): Active | inhibition (T47D [5]): Active | inhibition (T47D [6]): Active
